Experimental data reported in ChEMBL document CHEMBL4477183, “Antimicrobial Peptide from the Wild Bee Hylaeus signatus Venom and Its Analogues: Structure-Activity Study and Synergistic Effect with Antibiotics” (J Nat Prod, 2016).
Values after ≈ are worked out from the molar mass of the structure shown. Active and inactive are the calls of the source. The calls are words filed in the database; no cut-off is given here. Non-standard residues stand in square brackets, D forms with d. Residues, ends and D or L forms follow the SMILES beside them. ξ: configuration not given here. ξNle = CCCCC(N)C(=O)O

Legend:
Pseudomonas aeruginosa [1] = test: Induction of cell permeabilization in Pseudomonas aeruginosa assessed as propidium iodide uptake at 4 uM after 10 mins; assay type: functional, organism-based
Staphylococcus aureus [2] = test: Antimicrobial activity against Staphylococcus aureus 6271 assessed as reduction in bacterial growth after 20 hrs by broth microdilution assay; conditions: Staphylococcus aureus, 6271, 20 h
Candida albicans = test: Antifungal activity against Candida albicans assessed as reduction in fungal growth after 20 hrs by […]; assay type: functional
How it was run: (§1)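 Broth microdilution in LB (YPG for C. albicans) with 2-fold serial dilutions, final 0.1–100 μM. Mid-log cells grown 3–5 h at 37 °C were added at about 5 × 10^5 cfu/mL, then incubated 20 h at 37 °C with shaking. A540 was read every 15 min to build growth curves. Medium with cells served as growth control; at least three runs in duplicate.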

Pseudomonas aeruginosa [3] = test: Antimicrobial activity against Pseudomonas aeruginosa clinical isolates assessed as FIC index in presence of rifampicin after 20 hrs by drop diffusion test; assay type: functional
Staphylococcus aureus [4] = test: Antimicrobial activity against Staphylococcus aureus clinical isolates from university hospital in Motol assessed as reduction in bacterial growth after 20 hrs by drop diffusion test; assay type: functional
[5] = test system: Staphylococcus epidermidis; test: Antimicrobial activity against Staphylococcus epidermidis assessed as reduction in bacterial growth after 20 hrs by broth microdilution assay
Bacillus subtilis = test: Antimicrobial activity against Bacillus subtilis assessed as reduction in bacterial growth after 20 hrs by […]; assay type: functional; how it was run: as §1
Pseudomonas aeruginosa [6] = test: Antimicrobial activity against Pseudomonas aeruginosa 5482 assessed as reduction in bacterial growth after 20 hrs […]; assay type: functional; conditions: Pseudomonas aeruginosa, 5482, 20 h; how it was run: as §1
[7] = Hemolytic activity in human type RBC after 1 hr; assay type: ADME, cell-based, Erythrocyte; conditions: red blood cells (erythrocytes), read-out: LC50
How it was run: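 Peptides at 2.5–400 μM were incubated with a 4% suspension of human erythrocytes in physiological solution for 1 h at 37 °C, then centrifuged at 250g for 5 min; supernatant A540 was read. Saline-treated cells gave 0% lysis and 0.2% Triton X-100 gave 100%. LC50 is the concentration lysing 50% of cells; duplicates in at least two independent experiments.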

Staphylococcus aureus [8] = test: Antimicrobial activity against Staphylococcus aureus clinical isolates assessed as FIC index in presence of amoxicillin after 20 hrs by drop diffusion test; assay type: functional
Pseudomonas aeruginosa [9] = test: Antimicrobial activity against Pseudomonas aeruginosa clinical isolates assessed as FIC index in presence of tetracycline after 20 hrs by drop diffusion test; assay type: functional
Escherichia coli = test: Antimicrobial activity against Escherichia coli assessed as reduction in bacterial growth after 20 hrs by […]; assay type: functional; how it was run: as §1
Micrococcus luteus = test: Antimicrobial activity against Micrococcus luteus assessed as reduction in bacterial growth after 20 hrs by […]; assay type: functional; how it was run: as §1
Pseudomonas aeruginosa [10] = test: Antimicrobial activity against Pseudomonas aeruginosa clinical isolates assessed as reduction in bacterial growth after 20 hrs by […]; assay type: functional; how it was run: as §1
Staphylococcus aureus [11] = test: Antimicrobial activity against Staphylococcus aureus clinical isolates from Liberec regional hospital assessed as reduction in bacterial growth after 20 hrs by […]; assay type: functional; how it was run: as §1
Staphylococcus aureus [12] = test: Antimicrobial activity against Staphylococcus aureus clinical isolates from Liberec regional hospital assessed as reduction in bacterial growth after 20 hrs by broth microdilution assay
Pseudomonas aeruginosa [13] = test: Bactericidal activity against Pseudomonas aeruginosa assessed as induction of bacteria killing at 20 uM after 4 hrs by time kill assay; assay type: functional, organism-based
How it was run: (§2)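 P. aeruginosa grown at 37 °C with shaking to mid-log phase, then diluted in fresh LB to about 5 × 10^5 cfu/mL. This inoculum was mixed 1:1 with LB containing the agent and shaken at 37 °C for 4 h. Samples were taken at 0–240 min, serially diluted in 0.9% NaCl and plated on LB agar overnight at 37 °C; viable counts are given as cfu/mL. LB-only growth control; means of four independent runs, SEM.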

Pseudomonas aeruginosa [14] = test: Bactericidal activity against Pseudomonas aeruginosa assessed as reduction in bacterial count at 20 uM after 4 hrs by time kill assay; assay type: functional
How it was run: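 P. aeruginosa inoculum about 5 × 10^5 cfu/mL in LB mixed 1:1 with LB alone or LB containing test agent at final 8, 24, 80 or 20 μM. Incubation was at 37 °C with shaking for 4 h. Aliquots taken at 0–240 min were serially diluted in 0.9% NaCl and plated on LB agar overnight at 37 °C. Viable cfu/mL were counted; means of four independent measurements.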

Pseudomonas aeruginosa [15] = test: Bacteriostatic activity against Pseudomonas aeruginosa assessed as induction of bacteria killing at 80 uM after 3 hrs by time kill assay; assay type: functional, organism-based; how it was run: as §2
Pseudomonas aeruginosa [16] = test: Bacteriostatic activity against Pseudomonas aeruginosa assessed as induction of bacteria killing at 80 uM after 60 mins by time kill assay; assay type: functional, organism-based; how it was run: as §2

Row | Compound | Activity (Pseudomonas aeruginosa [1]) | MIC (Staphylococcus aureus [2]) [µM] | MIC (Candida albicans) [µM] | fractional inhibitory concentration index (FICI) (Pseudomonas aeruginosa [3]) | MIC (Staphylococcus aureus [4]) [µM] | MIC [5] [µM] | MIC (Bacillus subtilis) [µM] | MIC (Pseudomonas aeruginosa [6]) [µM] | HC50 at 1 h [7] [µM] | fractional inhibitory concentration index (FICI) (Staphylococcus aureus [8]) | fractional inhibitory concentration index (FICI) (Pseudomonas aeruginosa [9]) | MIC (Escherichia coli) [µM] | MIC (Micrococcus luteus) [µM] | MIC (Pseudomonas aeruginosa [10]) [µM] | MIC (Staphylococcus aureus [11]) [µM] | MIC (Staphylococcus aureus [12]) [µM] | Activity (Pseudomonas aeruginosa [13]) | fold change (FC) (Pseudomonas aeruginosa [14]) | Activity (Pseudomonas aeruginosa [15]) | Activity (Pseudomonas aeruginosa [16])
1 | CCCCCCCCN=c1ccn(CCCCCCCCCCn2ccc(=NCCCCCCCC)cc2)cc1 | Active |  |  |  |  |  |  |  |  |  |  |  |  |  |  |  |  |  |  | 
2 | CCCCC(NC(=O)[C@H](CC(C)C)NC(=O)[C@H](CO)NC(=O)[C@H](CO)NC(=O)C(CCCC)NC(=O)[C@@H](NC(=O)CN)[C@@H](C)CC)C(=O)N[C@@H](CCCCN)C(=O)N[C@@H](CCCCN)C(=O)N[C@@H](CC(C)C)C(=O)N[C@@H](CCCCN)C(=O)N[C@@H](CCCCN)C(=O)N[C@H](C(=O)N[C@H](C(=O)N[C@@H](C)C(N)=O)[C@@H](C)CC)[C@@H](C)CC (stereo partly specified) (H-GI[ξNle]SSL[ξNle]KKLKKIIA-NH2) |  | 13 (≈ 21.1 µg/mL) | 10 (≈ 16.2 µg/mL) | 0.93 | 6.7 (≈ 10.9 µg/mL) | 2.5 (≈ 4.06 µg/mL) | ≤ 7 | 4 (≈ 6.5 µg/mL) | 373 | 0.55 | 0.58 | 10 (≈ 16.2 µg/mL) | ≤ 3 | 7.9 (≈ 12.8 µg/mL) | 4 (≈ 6.5 µg/mL) |  |  |  |  | 
3 | CO[C@H]1/C=C/O[C@@]2(C)Oc3c(C)c(O)c4c(O)c(c(/C=N/N5CCN(C)CC5)c(O)c4c3C2=O)NC(=O)/C(C)=C\C=C\[C@H](C)[C@H](O)[C@@H](C)[C@@H](O)[C@@H](C)[C@H](OC(C)=O)[C@@H]1C [RIFAMPIN] |  | < 0.1 |  |  | < 0.1 | < 0.1 |  | 27 (≈ 22.2 µg/mL) |  |  |  | 10 (≈ 8.23 µg/mL) |  | 19 (≈ 15.6 µg/mL) |  | < 0.1 | Active | 3 |  | 
4 | CN(C)[C@@H]1C(O)=C(C(N)=O)C(=O)[C@@]2(O)C(O)=C3C(=O)c4c(O)cccc4[C@@](C)(O)[C@H]3C[C@@H]12 [TETRACYCLINE] |  | 0.9 (≈ 0.4 µg/mL) |  |  | 2 (≈ 0.889 µg/mL) | > 100 |  | 29 (≈ 12.9 µg/mL) | > 200 |  |  | 2.7 (≈ 1.2 µg/mL) |  | 70 (≈ 31.1 µg/mL) |  | 1.1 (≈ 0.489 µg/mL) |  |  | Active | inactive
5 | H-GILKSLLKKLKKIIAK-NH2 |  | 17 | 24 | 0.33 | 10 | 2.2 | ≤ 7 | 5 | > 400 | 0.54 | 0.52 | 10 | ≤ 3 | 8.9 | 4.3 |  |  |  |  | 
6 | H-GILSKLLKKLKKIIAK-NH2 |  | 23 | 45 | 0.34 | 10 | 1.8 | ≤ 7 | 4.5 | > 400 | 0.33 | 0.65 | 18 | ≤ 3 | 8.5 | 5.9 |  |  |  |  | 
7 | H-GILSSLWKKLKKIIAK-NH2 |  | 5.3 | 11 | 0.44 | 5 | 2 | ≤ 7 | 5.3 | 197 | 0.56 | 0.65 | 3.4 | ≤ 3 | 8.8 | 2 |  |  |  |  | 
